Test results as given in ChEMBL document CHEMBL3243948, “Vitamin B6 antagonists obtained by replacing or modifying the 2-methyl group” (J Med Chem, 1977).
Active and inactive are the calls of the source. The calls are words filed in the database; no cut-off is given here.

target: T1, Pyridoxal kinase (Homo sapiens, UniProt O00764); assay: Competitive inhibition of pyridoxal phosphokinase (unknown origin); settings: not given
T1 sequence (O00764 whole entry): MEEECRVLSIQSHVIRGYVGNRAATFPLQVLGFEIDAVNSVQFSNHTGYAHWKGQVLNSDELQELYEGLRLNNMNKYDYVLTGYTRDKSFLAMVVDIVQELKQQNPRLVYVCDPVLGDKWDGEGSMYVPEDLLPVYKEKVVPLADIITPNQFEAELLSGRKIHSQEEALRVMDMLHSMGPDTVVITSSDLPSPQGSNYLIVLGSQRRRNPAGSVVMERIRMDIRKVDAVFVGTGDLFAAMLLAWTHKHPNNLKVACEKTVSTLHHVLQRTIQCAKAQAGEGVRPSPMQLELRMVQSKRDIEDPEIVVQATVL
Summary of the method: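 Inhibitor tested against pyridoxal phosphokinase-catalysed phosphorylation of pyridoxal (substrate). Ki derived from competitive kinetics.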

Structure (SMILES) | Ki [µM]
C#Cc1ncc(CO)c(CO)c1O | 105
OCc1cnc(Cl)c(O)c1CO | 24

tested on: TA3; assay: Growth inhibition of mouse TA3 cells in presence of 10^-7 M pyridoxal relative to control; format: functional; settings: not given
Summary of the method: (§1)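 Mouse mammary adenocarcinoma TA3 cells cultured in Eagle's medium with minimal pyridoxal (1 X 10^-7 M) to sustain growth. Compounds were scored for inhibition of growth.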

Structure (SMILES) | growth inhibition (GI) [%]
CNc1ncc(CO)c(CO)c1O.Cl | 15
NCc1ncc(CO)c(CO)c1O | 25
NC(=O)c1ncc(CO)c(CO)c1O | 40

tested on: TA3; assay: Growth inhibition of mouse TA3 cells at 1 X 10^-4 M in presence of 10^-7 M pyridoxal; format: functional, cell-based; settings: not given

Structure (SMILES) | growth inhibition (GI)
COc1cncc2c1C(=O)OC2=O | inactive
COc1c(C)ncc(CO)c1CO | inactive
CCOC(=O)c1cncc(OC)c1C(=O)OCC | inactive
COc1cncc(C(=O)O)c1C(=O)O | inactive
COc1cncc(CO)c1CO | inactive
COc1c(C(=O)O)ncc(C(=O)O)c1C(=O)O | inactive
COC(=O)c1cncc(OC)c1C(=O)OC | inactive

tested on: TA3; assay: Growth inhibition of mouse TA3 cells in presence of 10^-5 M pyridoxal; format: functional; settings: not given
Summary of the method: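 TA3 mouse mammary adenocarcinoma cells grown in complete Eagle's medium, which holds a higher pyridoxal level than the minimal medium. Compounds were tested for growth inhibition.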

Structure (SMILES) | growth inhibition (GI) | ID50 [×10⁻⁵ M]
Cl.Nc1ncc(CO)c(CO)c1O | inactive | 
OCc1cnc(/C=N/N=C/c2ncc(CO)c(CO)c2O)c(O)c1CO |  | 1.1
OCc1cnc(Cl)c(O)c1CO | inactive | 

same assay, conditions: Mus musculus, TA3; read-out: ID50 (the source's name)

Structure (SMILES) | IC50 [µM]
C=Cc1ncc(CO)c(CO)c1O | 9.4

tested on: TA3; assay: Growth inhibition of mouse TA3 cells in presence of 10^-7 M pyridoxal; format: functional; settings: not given; summary of the method: as §1

Structure (SMILES) | ID50
Cl.Nc1ncc(CO)c(CO)c1O | 1.25 ×10⁻⁵ M
Br.COC(=O)N(C)c1ncc(CO)c(CO)c1OCc1ccccc1 | 1.6 ×10⁻⁴ M
CNc1ncc(CO)c(CO)c1O.Cl | 1 ×10⁻⁴ M
NCc1ncc(CO)c(CO)c1O | 1 ×10⁻⁵ M
O=Cc1ncc(CO)c(CO)c1O | 1.7 ×10⁻⁴ M
OCc1cnc(/C=N/N=C/c2ncc(CO)c(CO)c2O)c(O)c1CO | 1.6 ×10⁻⁵ M
O=C(SCc1ncc(CO)c(CO)c1OCc1ccccc1)c1ccccc1 | 3 ×10⁻⁵ M
Cn1c(=O)oc2c(CO)c(CO)cnc21 | >1 ×10⁻⁴ M
O=C(O)c1ncc(CO)c(CO)c1O | >1 ×10⁻⁴ M
OCc1cnc(F)c(O)c1CO | >1 ×10⁻⁴ M
CC1(C)OCc2cnc(CCl)c(OCc3ccccc3)c2CO1.Cl | 12 ×10⁻⁵ M
NC(=O)c1ncc(CO)c(CO)c1O | 1 ×10⁻⁴ M
N/N=C/c1ncc(CO)c(CO)c1O | 2.3 ×10⁻⁴ M
OCc1cnc(Cl)c(O)c1CO | 4.5 ×10⁻⁵ M

same assay, conditions: Mus musculus, TA3; read-out: ID50 (the source's name)

Structure (SMILES) | IC50 [µM]
C=Cc1ncc(CO)c(CO)c1O | 9.4
